Measured values as given in the array DNA melting data of Ke et al. (doi:10.1101/2024.01.08.574731).

What was measured:
[1] = folding enthalpy; higher = less favourable; fluorescence melt of hairpins on a sequencing array, two-state fit; details: sodium 0.088 M
In short: (§1)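 Two-state fits, bootstrapped, provided melting temperature and folding enthalpy from Cy3 fluorescence normalised to pre-quench Cy3 and to control constructs. Library hairpins with annealed Cy3 and quencher oligos were imaged on a sequenced MiSeq flow cell in 50 mM Na-HEPES pH 8.0, 25 mM NaCl, at 2.5 °C intervals up to 60 °C. Four replicates were combined with inverse-variance weighting. A 9.35 °C upward shift was applied to fitted temperatures to match UV melts.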

[2] = melting temperature; fluorescence melt of hairpins on a sequencing array, two-state fit, raised by 9.35 °C to match UV melts; details: sodium 0.088 M
In short: as §1

Sequence	folding enthalpy [1]	Tm [2]
GATCCTAGGAAGGATC ((((((....))))))	-32.8 kcal/mol	50.1 °C
GATCCTAGGCAGGATC ((((((....))))))	-35.4 kcal/mol	53.3 °C
GATCCTAGGGAGGATC ((((((....))))))	-29.6 kcal/mol	51.8 °C
GATCCTATCCAGGATC ((((((....))))))	-33.8 kcal/mol	53 °C
GATCCTATCTAGGATC ((((((....))))))	-37.3 kcal/mol	52.7 °C
GATCCTATGCAGGATC ((((((....))))))	-35.2 kcal/mol	53 °C
GATCCTATTAAGGATC ((((((....))))))	-44.9 kcal/mol	52.2 °C
GATCCTCACTAGGATC ((((((....))))))	-35.1 kcal/mol	51.7 °C
GATCCTCAGAGGATC ((((((...))))))	-31.6 kcal/mol	52.1 °C
GATCCTCATAGGATC ((((((...))))))	-37.4 kcal/mol	53.1 °C
GATCCTCATTAGGATC ((((((....))))))	-33.8 kcal/mol	51.1 °C
GATCCTCCAGAGGATC ((((((....))))))	-35.5 kcal/mol	55.5 °C
GATCCTCGTCAGGATC ((((((....))))))	-25.1 kcal/mol	50.8 °C
GATCCTCTCAAGGATC ((((((....))))))	-39.9 kcal/mol	53.2 °C
GATCCTCTCAGGATC ((((((...))))))	-36.4 kcal/mol	55 °C
GATCCTCTGAGGATC ((((((...))))))	-33 kcal/mol	51.9 °C
GATCCTCTGCAGGATC ((((((....))))))	-37 kcal/mol	50.7 °C
GATCCTCTTCAGGATC ((((((....))))))	-38.2 kcal/mol	51.3 °C
GATCCTGAACAGGATC ((((((....))))))	-38.4 kcal/mol	59.9 °C
GATCCTGACCAGGATC ((((((....))))))	-45.1 kcal/mol	56.5 °C
GATCCTGATAAGGATC ((((((....))))))	-37 kcal/mol	64.4 °C
GATCCTGCAAGGATC ((((((...))))))	-39.6 kcal/mol	68.5 °C
GATCCTGCACAGGATC ((((((....))))))	-47.2 kcal/mol	58.9 °C
GATCCTGCATAGGATC ((((((....))))))	-43.4 kcal/mol	60.9 °C

Sequence	folding enthalpy [1]	Tm [2]
GATCCTGCCCAGGATC ((((((....))))))	-49.4 kcal/mol	57 °C
GATCCTGCCGAGGATC ((((((....))))))	-32.1 kcal/mol	53 °C
GATCCTGCCTAGGATC ((((((....))))))	-43.7 kcal/mol	54.7 °C
GATCCTGCGCAGGATC ((((((....))))))	-53 kcal/mol	59.3 °C
GATCCTGCTCAGGATC ((((((....))))))	-48.1 kcal/mol	55.2 °C
GATCCTGGAAACGGGATC (((((.(....).)))))	-42.8 kcal/mol	50.9 °C
GATCCTGGATAGGATC ((((((....))))))	-39 kcal/mol	57.5 °C
GATCCTGGGGAGGATC ((((((....))))))	-36.8 kcal/mol	51 °C
GATCCTGTAAAGGATC ((((((....))))))	-39.6 kcal/mol	60.5 °C
GATCCTGTCAAGGATC ((((((....))))))	-42.7 kcal/mol	64.9 °C
GATCCTGTGCAGGATC ((((((....))))))	-43.2 kcal/mol	55 °C
GATCCTGTGGAGGATC ((((((....))))))	-31.8 kcal/mol	51.8 °C
GATCCTTAAAGGATC ((((((...))))))	-33.7 kcal/mol	51.7 °C
GATCCTTACAAGGATC ((((((....))))))	-38.1 kcal/mol	54.2 °C
GATCCTTAGGAGGATC ((((((....))))))	-39.2 kcal/mol	51 °C
GATCCTTATCAGGATC ((((((....))))))	-33.2 kcal/mol	51 °C
GATCCTTCCCAGGATC ((((((....))))))	-36.9 kcal/mol	52 °C
GATCCTTCGGAGGATC ((((((....))))))	-38.2 kcal/mol	52.3 °C
GATCCTTGCAAGGATC ((((((....))))))	-41 kcal/mol	55.4 °C
GATCCTTGCTAGGATC ((((((....))))))	-35.7 kcal/mol	53.7 °C
GATCCTTGGAAGGATC ((((((....))))))	-32.1 kcal/mol	52.2 °C
GATCCTTGTAAGGATC ((((((....))))))	-42.3 kcal/mol	55.6 °C
GATCCTTTCCAGGATC ((((((....))))))	-46.1 kcal/mol	51.7 °C
GATCCTTTCGAGGATC ((((((....))))))	-38.7 kcal/mol	53.8 °C

Sequence	folding enthalpy [1]	Tm [2]
GATCCTTTGCAGGATC ((((((....))))))	-30.6 kcal/mol	52 °C
GATCGAAAACTCGATC ((((((....))))))	-30.3 kcal/mol	47.2 °C
GATCGAAAATTCGATC ((((((....))))))	-33.9 kcal/mol	50 °C
GATCGAAACTCGATC ((((((...))))))	-30.4 kcal/mol	50.2 °C
GATCGAAACTTCGATC ((((((....))))))	-33.9 kcal/mol	53.5 °C
GATCGAAATTTCGATC ((((((....))))))	-41.2 kcal/mol	53.7 °C
GATCGAACCATCGATC ((((((....))))))	-41.6 kcal/mol	50.4 °C
GATCGAACCGTCGATC ((((((....))))))	-37 kcal/mol	49.5 °C
GATCGAACTATCGATC ((((((....))))))	-43.8 kcal/mol	50.3 °C
GATCGAACTCTCGATC ((((((....))))))	-35.6 kcal/mol	49.7 °C
GATCGAAGCATCGATC ((((((....))))))	-35.8 kcal/mol	51.2 °C
GATCGAATAGTCGATC ((((((....))))))	-34.8 kcal/mol	48.8 °C
GATCGAATCCTCGATC ((((((....))))))	-41.1 kcal/mol	50.6 °C
GATCGAATCTCGATC ((((((...))))))	-38.2 kcal/mol	51 °C
GATCGACAACTCGATC ((((((....))))))	-33.8 kcal/mol	48.5 °C
GATCGACAATTCGATC ((((((....))))))	-42.5 kcal/mol	49.2 °C
GATCGACACATCGATC ((((((....))))))	-38.5 kcal/mol	52.4 °C
GATCGACACCTCGATC ((((((....))))))	-44.7 kcal/mol	52.5 °C
GATCGACAGTCGATC ((((((...))))))	-40.4 kcal/mol	49.8 °C
GATCGACAGTTCGATC ((((((....))))))	-44.4 kcal/mol	49.2 °C
GATCGACCATCGATC ((((((...))))))	-32.2 kcal/mol	49.6 °C
GATCGACCATTCGATC ((((((....))))))	-39.6 kcal/mol	50.1 °C
GATCGACCCTCGATC ((((((...))))))	-39.1 kcal/mol	51.7 °C
GATCGACCCTTCGATC ((((((....))))))	-45.1 kcal/mol	53.4 °C
